Legend:
[1] = pKa value of the compound.; type: physicochemical
[2] = Compound was evaluated for the ability to inhibit purified H+/K+ -ATPase at pH 7.4, by using gastric membrane vesicles prepared from hog stomach.; type: functional, tissue-based, Sus scrofa
Method in brief: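 Lyophilized, K+-permeable hog gastric membrane vesicles (10 μg) preincubated with inhibitor 30 min at 37 °C in 2 mM Pipes-Tris pH 7.4 with 10 mM KCl. Reaction started with 2 mM ATP/2 mM MgCl2. Read-out is inorganic phosphate release. K+-stimulated activity = total minus basal Mg2+ activity. Inhibitors added from methanol, final 1%. IC50 = 50% inhibition.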

[3] = Compound was evaluated for the ability to inhibit H+/K+ -ATPase formation in rabbit gastric glands.; type: functional, tissue-based, Oryctolagus cuniculus, Stomach
Method in brief: (§1)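 Isolated rabbit gastric glands (collagenase-digested corpus mucosa, 37 °C ~1 h, rinsed, in respiratory medium pH 7.4). 10 mg wet weight glands incubated in RM with 0.05 μCi [14C]aminopyrine, stimulated with 10^-4 M histamine, 37 °C, 1 h shaking. Acid formation read as aminopyrine uptake. Inhibitors diluted in methanol, final 1%. IC50 = 50% inhibition.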

Sus scrofa = organism: Sus scrofa; assay: The percent of compound protonated at pH 7.4 in purified H+/K+ -ATPase from hog stomach.
[4] = Inhibitory activity against histamine-stimulated gastric acid secretion in adult mengrel dogs, with surgically prepared Heidenhain pouches after peroral administration; type: functional; details: Canis lupus familiaris, Stomach, po
Method in brief: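 Heidenhain pouch mongrel dogs under histamine-stimulated acid secretion, oral dosing 2-8 mg/kg. Reduction in acid output taken relative to the untreated control value in the same dog. ED50 by linear regression, with 95% confidence limits.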

[5] = Inhibitory activity against histamine-stimulated gastric acid secretion in adult mengrel dogs, with surgically prepared Heidenhain pouches after intravenous administration; type: functional; details: Canis lupus familiaris, Stomach
Method in brief: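 Adult mongrel dogs with surgically prepared Heidenhain pouches, acid secretion stimulated by histamine. Intravenous dosing, 0.1-5 mg/kg. Acid output reduction measured against the non-drug control in the same animal. ED50 from linear regression, with 95% confidence limits.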

[6] = Compound was evaluated for the ability to inhibitH+/K+ -ATPase formation in rabbit gastric glands.; type: functional, tissue-based, Oryctolagus cuniculus, Stomach; method in brief: as §1
Oryctolagus cuniculus = organism: Oryctolagus cuniculus; assay: The percent of compound protonated at pH 7.4.; type: functional

Row | pKa [1] | IC50 [2] [uM l-1] | IC50 [3] [uM l-1] | Protonated (Sus scrofa) [%] | IC50 [6] [uM l-1] | SMILES | ED50 [4] [mg/kg] | ED50 [5] [mg/kg] | Protonated (Oryctolagus cuniculus) [%]
1 | 5.67 | 13.7 | 0.4 | 1.83 | – | Cc1ccn2c(CC#N)c(C)nc2c1OCc1ccccc1 | – | – | –
2 | 4.6 | 178 | 8.08 | 0.158 | – | Cc1nc2c(OCc3ccccc3)nccn2c1N | – | – | –
3 | 6.81 | 0.89 | 0.31 | 20.4 | – | Cc1nc2c(OCc3ccccc3)cccn2c1N | – | – | –
4 | 6 | 2 | 0.13 | 3.83 | – | Cc1nc2c(CCc3ccccc3)cccn2c1CC#N | > 4.4 | 0.1 | –
5 | 7.2 | 1.68 | – | – | 0.99 | Cc1nc2c(/C=C/c3ccccc3)cccn2c1C | 4.8 | 0.7 | 38.7
6 | 6 | 206 | 442 | 3.83 | – | Cc1nc2c(C/C=C/c3ccccc3)cccn2c1CC#N | – | – | –
7 | 7.2 | 28.4 | – | – | 17.5 | Cc1nc2c(/C=C\c3ccccc3)cccn2c1C | – | – | 38.7
8 | 7.3 | 2.1 | 1.46 | 44.3 | – | Cc1nc2c(CCc3ccccc3)cccn2c1N | – | – | –
9 | 6 | 0.092 | 0.064 | 3.83 | – | Cc1nc2c3c(ccn2c1CC#N)CCC(c1ccccc1)O3 (racemic) | – | – | –
10 | 5.7 | 14 | 3.8 | 1.96 | – | Cc1nc2c(/C=C/Cc3ccccc3)cccn2c1CC#N | – | – | –
11 | 5.5 | – | – | – | – | Cc1nc2c(OCc3ccccc3)cccn2c1CC#N | – | – | –
12 | 6.75 | 8.6 | 14.1 | 18.3 | – | Cc1nc2c(/C=C/Cc3ccccc3)cccn2c1N | – | – | –

— ChEMBL document CHEMBL1125872, “Antiulcer agents. 5. Inhibition of gastric H+/K(+)-ATPase by substituted imidazo[1,2-a]pyridines and related analogues and its implication in modeling the high affinity potassium ion binding site of the gastric proton pump enzyme” (J Med Chem, 1991)
